Active and inactive are the calls of the source.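 The calls were made as follows: active = current rise at least 3 SD above the untreated control mean in each of two repeat wells; inactive = the rest.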
molecular target: Potassium voltage-gated channel subfamily KQT member 1 (Homo sapiens) (UniProt P51787); test: KCNQ1 channel current potentiators, confirmation, orthogonal assay for KCNQ1 potentiator project, IonWorks patch clamp, KCNQ1-CHO cells (AID 493184); details: automated patch clamp current, at 10 µM
Method in brief: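 assay system = KCNQ1-expressing CHO cells | medium = external bath solution at pH 7.4 | probe or stimulus = 2,000 ms depolarization, -90 to +40 mV | compound dosing = 10 µM final, single point | measured by = automated voltage clamp, amphotericin B perforated patch | measure = percent current increase versus pre-compound level | replication = duplicates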

Sequence of Potassium voltage-gated channel subfamily KQT member 1 (Homo sapiens) (P51787 whole entry, looked up): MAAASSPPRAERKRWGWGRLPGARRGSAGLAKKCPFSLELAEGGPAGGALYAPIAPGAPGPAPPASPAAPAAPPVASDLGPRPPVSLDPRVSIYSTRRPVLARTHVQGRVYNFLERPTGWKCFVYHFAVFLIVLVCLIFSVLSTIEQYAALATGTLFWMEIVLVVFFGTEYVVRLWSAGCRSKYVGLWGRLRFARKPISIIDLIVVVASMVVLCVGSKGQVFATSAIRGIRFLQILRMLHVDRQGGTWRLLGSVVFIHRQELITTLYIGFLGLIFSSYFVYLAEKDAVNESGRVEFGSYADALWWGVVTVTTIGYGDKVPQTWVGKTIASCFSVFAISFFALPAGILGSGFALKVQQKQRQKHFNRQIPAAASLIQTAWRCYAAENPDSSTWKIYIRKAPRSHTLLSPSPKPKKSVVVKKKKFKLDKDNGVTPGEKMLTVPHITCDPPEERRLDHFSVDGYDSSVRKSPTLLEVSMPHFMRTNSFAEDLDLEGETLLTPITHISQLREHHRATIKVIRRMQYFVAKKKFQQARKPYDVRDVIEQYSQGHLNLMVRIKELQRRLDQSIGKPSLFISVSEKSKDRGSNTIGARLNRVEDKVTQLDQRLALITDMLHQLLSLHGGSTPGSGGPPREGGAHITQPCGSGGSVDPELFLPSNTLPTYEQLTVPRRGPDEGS

outcome, inactive:
Cc1onc(-c2ccccc2)c1C(=O)NC(=S)NNC(=O)c1ccccc1O
CCOC(=O)CNC(=O)N1CCc2ccc(NC(=O)c3ccccc3Cl)cc2C1
Cc1cccc(/N=C/c2sc3ccccc3c2O)n1
N#CC(c1ccccc1)c1ccc2c(C(F)(F)F)cc(C(F)(F)F)nc2n1 (stereo not drawn)
CCc1ccc2oc(C(=O)NC3CCS(=O)(=O)C3)cc(=O)c2c1 (stereo not drawn)
Cc1ccccc1C(OCCN(C)C)C1CCCCC1 (stereo not drawn)
CC(OC(=O)CC1Sc2ccccc2NC1=O)C(=O)NC1CCCC1 (stereo not drawn)
O=C1c2ccccc2C2(c3cc(C(F)(F)F)cc(C(F)(F)F)c3)NCCN12 (stereo not drawn)
CCOC(=O)CSC(=S)NC(=O)c1ccc(OC)cc1
O=C(Nc1nnc(-c2ccco2)o1)c1ccc(Cl)cc1
Cc1cccc(-c2nnc(NC(=O)c3ccc(Cl)cc3)o2)c1
O=c1c2c(-c3ccco3)csc2nc(SCc2cn3cccnc3n2)n1-c1ccccc1
Cc1nc(=S)c2c([nH]1)-c1ccccc1CC21CCCCC1
C=CCn1c(O)c(N=NC(=S)Nc2ccccc2F)c2cc(S(=O)(=O)N3CCOCC3)ccc21
CCN(CC)CCn1c(=S)[nH]c2cc(C(=O)NCc3ccc(C)cc3)ccc2c1=O
CCOc1ccc2nc(/N=C/c3c(C)[nH]n(-c4ccccc4)c3=O)sc2c1
O=S(=O)(NCCOc1ccccc1)c1ccc2ccccc2c1
CCOC(=O)c1ccc(N2C(=O)C3ON(c4ccccc4)C(c4ccco4)C3C2=O)cc1 (stereo not drawn)

From PubChem BioAssay
